ChEMBL document CHEMBL5647697, “Akt inhibition synergizes with polycomb repressive complex 2 inhibition in the treatment of multiple myeloma” (2019)
Activity calls are given as the source filed them. No cut-off for these calls is given here.

Tests used:
[1] = tested on: OPM-2/BTZ; assay: Downregulation of cyclin D1 protein expression in human OPM-2/BTZ cells incubated at 0.3 to 3 micromol/L for 48 hrs by Western blot analysis; format: functional, cell-based; conditions: dose 0.3-3 µmol/L
[2] = tested on: NCI-H929; assay: Upregulation of p27 protein expression in human NCI-H929 cells incubated at 0.3 to 3 micromol/L for 48 hrs by Western blot analysis; format: functional, cell-based; conditions: dose 0.3-3 µmol/L
[3] = tested on: NCI-H929; assay: Downregulation of CDK1 protein expression in human NCI-H929 cells incubated at 0.3 to 3 micromol/L for 48 hrs by Western blot analysis; format: functional, cell-based; conditions: dose 0.3-3 µmol/L
Procedure, shortened: (§1)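 MM.1S and H929 cells given TAS-117 at the indicated doses for 48 h. Protein levels assessed by immunoblot.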

[4] = tested on: MM1.S; assay: Downregulation of cyclin D1 protein expression in human MM1.S cells incubated at 0.3 to 3 micromol/L for 48 hrs by Western blot analysis; format: functional, cell-based; conditions: dose 0.3-3 µmol/L; procedure, shortened: as §1
[5] = tested on: MM1.S; assay: Upregulation of p27 protein expression in human MM1.S cells incubated at 0.3 to 3 micromol/L for 48 hrs by Western blot analysis; format: functional, cell-based; conditions: dose 0.3-3 µmol/L
[6] = tested on: NCI-H929; assay: Downregulation of cyclin D1 protein expression in human NCI-H929 cells incubated at 0.3 to 3 micromol/L for 48 hrs by Western blot analysis; format: functional, cell-based; conditions: dose 0.3-3 µmol/L; procedure, shortened: as §1
[7] = tested on: OPM-2/BTZ; assay: Upregulation of p27 protein expression in human OPM-2/BTZ cells incubated at 0.3 to 3 micromol/L for 48 hrs by Western blot analysis; format: functional, cell-based; conditions: dose 0.3-3 µmol/L
[8] = tested on: MM1.S; assay: Synergistic activity against human MM.1S cells assessed as combination index […] at 0.125 uM incubated for 48 hrs MTT assay; format: functional
Procedure, shortened: (§2)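 Cells were exposed to the EZH2/EZH1 inhibitor (UNC1999 or GSK126) for 72 h in total, with the Akt inhibitor added for the last 48 h. Viability was read by MTS assay relative to untreated control cells, in triplicate. The combination index for each dose pair came from isobologram analysis.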

[9] = tested on: MM1.S; assay: Synergistic activity against human MM.1S cells assessed as combination index […] in presence of 1.25 uM UNC1999 […] at 0.25 uM incubated for 48 hrs by MTT assay; format: functional; procedure, shortened: as §2
[10] = tested on: MM1.S; assay: Synergistic activity against human MM.1S cells assessed as combination index […] in presence of 1.25 uM UNC1999 […] at 0.5 uM incubated for 48 hrs by […] assay; format: functional; procedure, shortened: as §2
[11] = tested on: MM1.S; assay: Synergistic activity against human MM.1S cells assessed as combination index […] in presence of 2.5 uM UNC1999 […] […] compound addition at 0.125 uM incubated for 48 hrs by MTT assay; format: functional; procedure, shortened: as §2
[12] = tested on: MM1.S; assay: Synergistic activity against human MM.1S cells assessed as combination index […] at 0.5 uM incubated for 48 hrs by MTT assay; format: functional; procedure, shortened: as §2
[13] = tested on: MM1.S; assay: Synergistic activity against human MM.1S cells assessed as combination index […] in presence of 2.5 uM GSK126 […] at 0.5 uM incubated for 48 hrs by MTT assay; format: functional; procedure, shortened: as §2
[14] = tested on: NCI-H929; assay: Synergistic activity against human NCI-H929 cells assessed as combination index preincubated in presence of 2.5 uM GSK126 […] at 0.125 uM incubated for 48 hrs by […]; format: functional; procedure, shortened: as §2
[15] = tested on: OPM-2/BTZ; assay: Synergistic activity against human OPM-2/BTZ cells assessed as combination index preincubated in presence of 2.5 uM UNC1999 for 72 hrs followed by compound addition at 2 uM incubated for 48 hrs by MTT assay; format: functional
[16] = tested on: OPM-2/BTZ; assay: Synergistic activity against human OPM-2/BTZ cells assessed as combination index preincubated in presence of 1.25 uM GSK126 for 72 hrs followed by compound addition at 1 uM incubated for 48 hrs by MTT assay; format: functional
[17] = tested on: OPM-2/BTZ; assay: Synergistic activity against human OPM-2/BTZ cells assessed as combination index preincubated in presence of 2.5 uM GSK126 for 72 hrs followed by compound addition at 2 uM incubated for 48 hrs by MTT assay; format: functional
[18] = tested on: OPM-2; assay: Synergistic activity against human OPM-2 cells assessed as combination index preincubated in presence of 2.5 uM GSK126 for 72 hrs followed by compound addition at 2.5 uM incubated for 48 hrs by MTT assay; format: functional
[19] = tested on: MM1.S; assay: Induction of apoptosis in human MM1.S cells assessed as necrotic cells at 2 micromol/L incubated for 12 hrs by annexin V/PI staining based flow cytometry (reference value: 0.17%); format: functional; conditions: dose 2 µmol/L, at 2 µM
[20] = tested on: MM1.S; assay: Induction of apoptosis in human MM1.S cells assessed as late apoptotic cells at 2 micromol/L incubated for 12 hrs by annexin V/PI staining based flow cytometry (reference value: 3.6%); format: functional; conditions: dose 2 µmol/L, at 2 µM
[21] = tested on: MM1.S; assay: Induction of apoptosis in human MM1.S cells assessed as live cells at 2 micromol/L incubated for 12 hrs by annexin V/PI staining based flow cytometry (reference value: 88.2%); format: functional; conditions: dose 2 µmol/L, at 2 µM
[22] = tested on: NCI-H929; assay: Upregulation of FOXO3 in human NCI-H929 cells assessed as enhanced nuclear accumulation at 0.5 micromol/L after 24 hrs by immunofluorescence staining; format: functional, cell-based; conditions: dose 0.5 µmol/L
Procedure, shortened: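 MM.1S and H929 cells were treated with or without 0.5 μmol/L TAS-117 for 24 h. Cells were immunostained with anti-FOXO3. Jurkat cells served as positive control and cells without primary antibody as negative control. Read-out was the average fluorescence intensity of the nuclear FOXO3 fraction versus untreated cells.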

[23] = tested on: MM1.S; assay: Upregulation of FOXO4 […] expression in human MM1.S cells assessed as enhanced nuclear accumulation at 1 micromol/L after 24 hrs by immunofluorescence staining; format: functional, cell-based; conditions: dose 1.0 µmol/L
[24] = tested on: OPM-2; assay: Synergistic activity against human OPM-2 cells assessed as combination index preincubated in presence of 2.5 uM UNC1999 for 72 hrs followed by compound addition at 5 uM incubated for 48 hrs by MTT assay; format: functional
[25] = tested on: OPM-2; assay: Synergistic activity against human OPM-2 cells assessed as combination index preincubated in presence of 5 uM UNC1999 for 72 hrs followed by compound addition at 1.25 uM incubated for 48 hrs by MTT assay; format: functional
[26] = tested on: NCI-H929; assay: Induction of apoptosis in human NCI-H929 cells assessed as late apoptotic cells at 5 micromol/L incubated for 48 hrs by annexin V/PI staining based flow cytometry (reference value: […]%); format: functional; conditions: dose 5 µmol/L
[27] = tested on: NCI-H929; assay: Induction of apoptosis in human NCI-H929 cells assessed as live cells at 2 micromol/L incubated for 12 hrs by annexin V/PI staining based flow cytometry (reference value: 95.6%); format: functional; conditions: dose 2 µmol/L, at 2 µM
[28] = tested on: NCI-H929; assay: Induction of apoptosis in human NCI-H929 cells assessed as early apoptotic cells preincubated in presence of 5 micromol/L UNC1999 for 48 hrs followed by compound addition at 2 micromol/L incubated for 12 hrs by annexin V/PI staining based flow cytometry (reference value: 0.37%); format: functional; conditions: dose 2 µmol/L, at 2 µM
[29] = tested on: OPM-2/BTZ; assay: Upregulation of EZH1 mRNA expression in human OPM-2/BTZ cells at 0.03 to 3 micromol/L after 6 to 48 hrs by qRT-PCR analysis; conditions: dose 0.03-3 µmol/L, time 6-48 hrs
[30] = tested on: OPM-2; assay: Synergistic activity against human OPM-2 cells assessed as combination index preincubated in presence of 5 uM UNC1999 for 72 hrs followed by compound addition at 5 uM incubated for 48 hrs by MTS assay

C[C@]1(O)C[C@@](N)(c2ccc(-c3nc4n(c3-c3ccccc3)COc3ccncc3-4)cc2)C1 [PIFUSERTIB]
Activity [1]: Active | Activity [2]: Active | Activity [3]: Active | Activity [4]: Active | Activity [5]: Active | Activity [6]: Active | Activity [7]: Active | CI [8]: 0.253 | CI [9]: 0.251 | CI [10]: 0.357 | CI [11]: 0.217 | CI [12]: 1.03 | CI [13]: 0.619 | CI [14]: 4.094 | CI [15]: 0.483 | CI [16]: 0.923 | CI [17]: 0.205 | CI [18]: 2.563 | Activity [19]: 0.23% | Activity [20]: 4.57% | Activity [21]: 85.7% | Activity [22]: Active | Activity [23]: Active | CI [24]: 3.1 | CI [25]: 5.25 | Activity [26]: 6.81% | Activity [27]: 91.7% | Activity [28]: 16.1% | Activity [29]: Dose-Dependent Effect | CI [30]: 6.32
